Data taken from ChEMBL document CHEMBL2202989, “New adamantane phenylalkylamines with σ-receptor binding affinity and anticancer activity, associated with putative antagonism of neuropathic pain” (J Med Chem, 2012).

Key:
BXPC-3 [1] = experiment: Cell cycle arrest in human BxPC3 cells assessed as accumulation at G2 phase at 15 uM after 24 hrs using propidium iodide staining by FACS analysis (reference value: 12 %); assay type: functional
How it was run: (§1)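 Cells were plated 24 h before treatment and exposed for 24 h at final 0.5, 5, 15 and 50 μM in 0.5% DMSO, against vehicle-treated controls. Cells were then trypsinised and fixed in cold ethanol for 3 h at 4 °C. They were stained in a mix of RNase (200 μg/mL) and PI (1 mg/mL) for 45 min at room temperature in the dark. Flow cytometry used 488 nm excitation and 10 000 gated cells. Phase percentages were assigned from DNA content.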

BXPC-3 [2] = experiment: Cell cycle arrest in human BxPC3 cells assessed as accumulation at S phase at 5 uM after 24 hrs using propidium iodide staining by FACS analysis (reference value: 33 %); assay type: functional; how it was run: as §1
BXPC-3 [3] = experiment: Cell cycle arrest in human BxPC3 cells assessed as accumulation at sub G1 phase at 50 uM after 24 hrs using propidium iodide staining by FACS analysis (reference value: 9 %); assay type: functional; how it was run: as §1
BXPC-3 [4] = experiment: Cell cycle arrest in human BxPC3 cells assessed as accumulation at sub G1 phase at 5 uM after 24 hrs using propidium iodide staining by FACS analysis (reference value: 9 %); assay type: functional; how it was run: as §1
Mus musculus = experiment: Toxicity in SCID mouse assessed as mortality at 40 to 55 mg/kg, ip for 2 to 3 weeks; assay type: organism-based; parameters: route intraperitoneal; conditions: in vivo
How it was run: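 CD-1 (male and female) and SCID mice dosed ip at 40−55 mg/kg in 5% Tween 80 for chronic 2−3 week regimens. Deaths and body weight loss compared with vehicle (Tween 80 or Cremophor) and reference-drug groups. Weight loss, neurological, behavioral and dietary changes recorded as toxicity signs.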

MIA PaCa-2 = experiment: Growth inhibition of human MIAPaCa2 cells after 48 hrs by SRB assay; assay type: functional; conditions: MIA PaCa-2, 48 h
How it was run: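 Cells grown in RPMI 1640 with 5% heat-inactivated FCS, 2 mM L-glutamine and antibiotics, 37 °C, 5% CO2. Seeded at 3500–30000 cells/well and left 24 h before dosing. DMSO solutions added at 10-fold dilutions from 100 to 0.01 μM for 48 h. Cells TCA-fixed and SRB-stained, absorbance read at 540 nm; GI50 derived against the time-zero plate.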

[5] = target: Sigma non-opioid intracellular receptor 1 (Homo sapiens, UniProt Q99720); experiment: Displacement of [3H]-(+)-pentazocine from sigma 1 receptor in human Jurkat cell membrane; assay type: cell membranes
How it was run: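 Jurkat cell membranes incubated with 8 nM [3H](+)-pentazocine and a range of test concentrations for 2 h at 22 °C in Tris-HCl buffer, pH 7.4. Nonspecific binding defined with 10 μM haloperidol. Run in triplicate.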

IGROV-1 [6] = experiment: Induction of apoptosis in human IGROV1 cells assessed as cleaved caspase3 containing cells at 15 uM by antibody-based FACS analysis (reference value: 3.9 %); assay type: functional
PC-3 [7] = experiment: Induction of apoptosis in human PC3 cells assessed as early apoptosis at 0.5 uM using annexin V/7-AAD by FACS analysis (reference value: 5 %); assay type: functional
PC-3 [8] = experiment: Induction of apoptosis in human PC3 cells assessed as healthy cells at 0.5 uM using annexin V/7-AAD by FACS analysis (reference value: 91 %); assay type: functional
IGROV-1 [9] = experiment: Induction of apoptosis in human IGROV1 cells assessed as total apoptotic death at 50 uM using annexin V/7-AAD by FACS analysis (reference value: 13 %); assay type: functional
How it was run: (§2)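 Cells plated 24 h before treatment, then exposed 24 h to 0.5, 5, 15 or 50 μM compound (final DMSO 0.5%); vehicle controls included. Cells scraped and stained with annexin V-FITC and 7-AAD for 15 min on ice in the dark. Flow cytometry with 488 nm excitation, 10,000 gated cells. Early apoptosis was annexin V+/7-AAD−, late was annexin V+/7-AAD+.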

IGROV-1 [10] = experiment: Induction of apoptosis in human IGROV1 cells assessed as late apoptosis at 5 uM using annexin V/7-AAD by FACS analysis (reference value: 5 %); assay type: functional
IGROV-1 [11] = experiment: Induction of apoptosis in human IGROV1 cells assessed as early apoptosis at 5 uM using annexin V/7-AAD by FACS analysis (reference value: 9 %); assay type: functional
IGROV-1 [12] = experiment: Induction of apoptosis in human IGROV1 cells assessed as healthy cells at 5 uM using annexin V/7-AAD by FACS analysis (reference value: 86 %); assay type: functional
IGROV-1 [13] = experiment: Induction of apoptosis in human IGROV1 cells assessed as healthy cells at 0.5 uM using annexin V/7-AAD by FACS analysis (reference value: 86 %); assay type: functional
BXPC-3 [14] = experiment: Induction of apoptosis in human BxPC3 cells assessed as total apoptotic death at 50 uM using annexin V/7-AAD by FACS analysis (reference value: 18 %); assay type: functional; how it was run: as §2
BXPC-3 [15] = experiment: Induction of apoptosis in human BxPC3 cells assessed as late apoptosis at 15 uM using annexin V/7-AAD by FACS analysis (reference value: 9 %); assay type: functional
PC-3 [16] = experiment: Cell cycle arrest in human PC3 cells assessed as accumulation at >G2/M phase at 5 uM after 24 hrs using propidium iodide staining by FACS analysis (reference value: 6 %); assay type: functional
PC-3 [17] = experiment: Cell cycle arrest in human PC3 cells assessed as accumulation at >G2/M phase at 0.5 uM after 24 hrs using propidium iodide staining by FACS analysis (reference value: 6 %); assay type: functional
PC-3 [18] = experiment: Cell cycle arrest in human PC3 cells assessed as accumulation at S phase at 15 uM after 24 hrs using propidium iodide staining by FACS analysis (reference value: 42 %); assay type: functional
PC-3 [19] = experiment: Cell cycle arrest in human PC3 cells assessed as accumulation at G1 phase at 50 uM after 24 hrs using propidium iodide staining by FACS analysis (reference value: 36 %); assay type: functional
PC-3 [20] = experiment: Cell cycle arrest in human PC3 cells assessed as accumulation at sub G1 phase at 0.5 uM after 24 hrs using propidium iodide staining by FACS analysis (reference value: 4 %); assay type: functional
IGROV-1 [21] = experiment: Cell cycle arrest in human IGROV1 cells assessed as accumulation at S phase at 0.5 uM after 24 hrs using propidium iodide staining by FACS analysis (reference value: 29 %); assay type: functional
IGROV-1 [22] = experiment: Cell cycle arrest in human IGROV1 cells assessed as accumulation at sub G1 phase at 5 uM after 24 hrs using propidium iodide staining by FACS analysis (reference value: 4 %); assay type: functional
BXPC-3 [23] = experiment: Cell cycle arrest in human BxPC3 cells assessed as accumulation at >G2/M phase at 50 uM after 24 hrs using propidium iodide staining by FACS analysis (reference value: 6 %); assay type: functional; how it was run: as §1

Chain of Sigma non-opioid intracellular receptor 1 (Q99720 whole entry): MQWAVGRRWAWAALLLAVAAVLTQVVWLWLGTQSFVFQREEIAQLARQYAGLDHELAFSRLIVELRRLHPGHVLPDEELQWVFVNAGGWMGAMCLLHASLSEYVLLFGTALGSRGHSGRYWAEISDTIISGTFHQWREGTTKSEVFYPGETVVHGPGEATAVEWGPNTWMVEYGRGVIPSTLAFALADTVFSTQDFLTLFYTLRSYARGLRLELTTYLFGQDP

CN1CCN(CCCc2ccc(C(c3ccccc3)C34CC5CC(CC(C5)C3)C4)cc2)CC1 (configuration not stated)
Activity (BXPC-3 [1]): 12%
Activity (BXPC-3 [2]): 23%
Activity (BXPC-3 [3]): 23%
Activity (BXPC-3 [4]): 8%
Activity (Mus musculus): Non-toxic
GI50 (MIA PaCa-2): 9.39 µM
TGI (MIA PaCa-2): 40.1 µM
CC50 (MIA PaCa-2; read-out: LC50 (the source's name)): 0.0726 µM
IC50 [5]: 0.0481 µM
Activity (IGROV-1 [6]): 61.4%
Activity (PC-3 [7]): 3%
Activity (PC-3 [8]): 95%
Activity (IGROV-1 [9]): 64%
Activity (IGROV-1 [10]): 5%
Activity (IGROV-1 [11]): 10%
Activity (IGROV-1 [12]): 83%
Activity (IGROV-1 [13]): 89%
Activity (BXPC-3 [14]): 46%
Activity (BXPC-3 [15]): 26%
Activity (PC-3 [16]): 6%
Activity (PC-3 [17]): 7%
Activity (PC-3 [18]): 31%
Activity (PC-3 [19]): 29%
Activity (PC-3 [20]): 4%
Activity (IGROV-1 [21]): 26%
Activity (IGROV-1 [22]): 4%
Activity (BXPC-3 [23]): 4%
